pEC50, pIC50, pKi: −log10 of the molar value.
How the values were obtained:
[1] = target: T1, Glutathione reductase, mitochondrial (Homo sapiens, UniProt P00390); test: Inhibitory activity against human erythrocyte glutathione reductase; '*' indicates No inhibition
T1 sequence (P00390 whole entry): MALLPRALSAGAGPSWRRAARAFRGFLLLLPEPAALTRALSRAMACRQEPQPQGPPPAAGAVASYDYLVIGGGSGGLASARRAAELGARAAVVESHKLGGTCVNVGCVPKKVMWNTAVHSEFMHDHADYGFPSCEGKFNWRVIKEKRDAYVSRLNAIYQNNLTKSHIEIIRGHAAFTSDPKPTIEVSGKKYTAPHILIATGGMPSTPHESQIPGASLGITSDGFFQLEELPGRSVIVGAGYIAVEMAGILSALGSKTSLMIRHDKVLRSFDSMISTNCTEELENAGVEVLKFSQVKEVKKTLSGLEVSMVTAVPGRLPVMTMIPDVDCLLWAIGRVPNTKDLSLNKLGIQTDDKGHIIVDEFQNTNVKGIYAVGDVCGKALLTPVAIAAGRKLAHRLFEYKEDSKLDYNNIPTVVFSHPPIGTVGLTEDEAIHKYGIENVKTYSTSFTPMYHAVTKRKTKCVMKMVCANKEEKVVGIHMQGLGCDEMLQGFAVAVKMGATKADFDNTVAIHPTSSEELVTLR
How it was run: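 Enzyme was isolated from human erythrocytes and assayed spectrophotometrically at 340 nm under literature conditions. Compounds were tested up to 1 mM, or 0.1 mM where solubility was limited.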

Trypanothione reductase [2] = target: T2, Trypanothione reductase (Trypanosoma cruzi, UniProt P28593); test: Inhibitory activity against recombinant Trypanosoma cruzi (Trypanosoma cruzi) Trypanothione reductase; settings: read-out: I50
How it was run: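 Recombinant T. cruzi TR, overexpressed in E. coli JM109 and homogeneous by SDS-PAGE, was used at about 0.3 µg/mL. Assay at 25 °C in 0.02 M HEPES pH 7.25 with 0.15 M KCl, 1 mM EDTA, 0.12 mM trypanothione disulfide and 0.1 mM NADPH, read at 340 nm. I50 came from nonlinear least-squares fitting of velocity versus inhibitor concentration using the linear competitive inhibition equation.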

Trypanothione reductase [3] = target: T2, Trypanothione reductase; test: Inhibitory activity against recombinant Trypanosoma cruzi (Trypanosoma cruzi) Trypanothione reductase (linear competitive type)
Trypanosoma brucei [4] = test: Effective dose against Trypanosoma brucei) bloodstream form trypomastigotes in HMI-9 medium; settings: read-out: ED50 (the source's name)
Mus musculus [5] = organism: Mus musculus; test: Effective dose against Trypanosoma cruzi (Trypanosoma cruzi) trypomastigotes in mouse peritoneal macrophages; Range is 10-30 uM; assay type: functional; settings: read-out: ED50 (the source's name)
Mus musculus [6] = organism: Mus musculus; test: Effective dose against Leishmania donovani (Leishmania donovani) amastigotes in mouse peritoneal macrophages; assay type: functional; settings: read-out: ED50 (the source's name)
How it was run: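 Mouse peritoneal macrophages kept on chamber slides in RPMI 1640 with 10% heat-inactivated foetal calf serum, 37 °C, 5% CO2, and infected with L. donovani MHOM/ET/69/L82 amastigotes taken from infected hamster spleens. After 24 h, compounds were added in a 3-fold dilution series in quadruplicate for 5 days. Slides were methanol-fixed and Giemsa-stained, then scored for the proportion of infected macrophages.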

Mus musculus [7] = organism: Mus musculus; test: Effective dose against Trypanosoma cruzi (Trypanosoma cruzi) trypomastigotes in mouse peritoneal macrophages; assay type: functional; settings: read-out: ED50 (the source's name)
Trypanosoma brucei [8] = test: Effective dose against Trypanosoma brucei) bloodstream form trypomastigotes; settings: read-out: ED50 (the source's name)
Mus musculus [9] = organism: Mus musculus; test: Effective dose against Trypanosoma cruzi (Trypanosoma cruzi) trypomastigotes in mouse peritoneal macrophages; Toxic to the macrophages; assay type: functional, organism-based
How it was run: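 T. cruzi (MHOM/BR/00/Y) trypomastigotes from infected L6 rat myoblast cultures infect mouse peritoneal macrophages at 5 parasites:1 macrophage, 37 °C, 5% CO2/air. Compounds in fresh medium 24 h post-infection, 3-fold dilutions, quadruplicate, 3 days. Cultures fixed, Giemsa-stained; proportion of infected macrophages scored.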

Mus musculus [10] = organism: Mus musculus; test: Effective dose against Leishmania donovani (Leishmania donovani) amastigotes in mouse peritoneal macrophages; Toxic to the macrophages; assay type: functional, organism-based
How it was run: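 Mouse peritoneal macrophages in RPMI 1640 + 10% heat-inactivated FCS, 37 °C, 5% CO2, infected with L. donovani (MHOM/ET/69/L82) amastigotes from infected hamster spleens. Compounds added 24 h post-infection in 3-fold dilutions, quadruplicate, for 5 days. Slides methanol-fixed, Giemsa-stained; proportion of infected macrophages scored.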

T2 sequence (P28593 whole entry): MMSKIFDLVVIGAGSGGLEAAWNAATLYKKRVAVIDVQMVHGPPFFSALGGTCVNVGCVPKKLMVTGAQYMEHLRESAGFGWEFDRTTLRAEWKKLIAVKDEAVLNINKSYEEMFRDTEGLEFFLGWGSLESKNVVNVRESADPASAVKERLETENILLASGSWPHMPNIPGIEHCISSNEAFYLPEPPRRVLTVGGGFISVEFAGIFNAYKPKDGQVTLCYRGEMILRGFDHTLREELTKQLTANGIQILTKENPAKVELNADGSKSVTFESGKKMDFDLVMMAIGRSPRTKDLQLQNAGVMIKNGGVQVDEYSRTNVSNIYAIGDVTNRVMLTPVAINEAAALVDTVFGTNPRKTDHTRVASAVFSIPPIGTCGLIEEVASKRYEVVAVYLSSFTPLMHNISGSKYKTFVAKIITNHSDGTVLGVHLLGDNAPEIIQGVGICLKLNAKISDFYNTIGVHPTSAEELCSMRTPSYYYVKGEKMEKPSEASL

SMILES | I50 [1] | pIC50 (Trypanothione reductase [2]) | pEC50 (Mus musculus [6]) | further results
CN(C)CCCN1c2ccccc2Sc2ccc(C(=O)O)cc21 | Not Active | 2.41 | – | –
CCN(CC)CCCCCC(=O)N1c2ccccc2Sc2ccc(Cl)cc21 | – | 3.34 | – | –
CN(C)CCCN1c2ccccc2Sc2ccccc21 [PROMAZINE] | Not Active | 3.97 | – | pKi (Trypanothione reductase [3]): 4.23
CN(C)C(C)(C)CN1c2ccccc2Sc2ccccc21 | Not Active | 2.93 | – | –
O=C(CBr)N1c2ccccc2Sc2ccc(Cl)cc21 | – | 3.60 | 5.22 | pEC50 (Trypanosoma brucei [4]): 6.01; pEC50 (Mus musculus [5]): 5.00
CCCC(=O)N1c2ccccc2Sc2ccc(Cl)cc21 | – | 4.02 | < 4.52 | pEC50 (Trypanosoma brucei [4]): < 4.52; pEC50 (Mus musculus [7]): < 4.52
CNCCCN1c2ccccc2Sc2ccccc21 | Not Active | 2.99 | – | –
CC(CN(C)C)CN1c2ccccc2Sc2ccccc21 (stereo not given) [METHYLPROMAZINE] | Not Active | 3.60 | – | pKi (Trypanothione reductase [3]): 3.90
OCCN1CCN(CCCN2c3ccccc3Sc3ccc(C(F)(F)F)cc32)CC1 [FLUPHENAZINE] | Not Active | 4.13 | < 4.52 | pEC50 (Mus musculus [7]): < 4.52; pKi (Trypanothione reductase [3]): 4.67; pEC50 (Trypanosoma brucei [8]): < 4.52
O=C(O)CCC(=O)N1c2ccccc2Sc2ccc(Cl)cc21 | – | 2.83 | – | –
CN1CCN(CCCN2c3ccccc3Sc3ccc(C(F)(F)F)cc32)CC1 [TRIFLUOPERAZINE] | Not Active | 4.14 | – | pKi (Trypanothione reductase [3]): 4.64
O=C(CCl)N1c2ccccc2Sc2ccc(Cl)cc21 | – | 3.06 | – | –
CN(C)CCCN1c2ccccc2Sc2c(Cl)cccc21 | Not Active | 3.12 | 4.32 | pEC50 (Mus musculus [7]): 4.53; pEC50 (Trypanosoma brucei [8]): 5.52
CN(C)CCCN1c2ccccc2Sc2ccc(C(N)=O)cc21 | Not Active | 3.34 | – | –
CN(C)CCCN1c2ccccc2Sc2ccc(CN)cc21 | – | 3.66 | – | pEC50 (Trypanosoma brucei [4]): 6.43; ED50 (Mus musculus [9]): Toxic; ED50 (Mus musculus [10]): Toxic
CN(C)CCCN1c2ccccc2Sc2ccc(/C=N/O)cc21 | – | 3.84 | < 4.52 | pEC50 (Trypanosoma brucei [4]): 5.13; pEC50 (Mus musculus [5]): 5.00
CC(CN1c2ccccc2Sc2ccccc21)N(C)C (stereo not given) [PROMETHAZINE] | Not Active | 3.57 | – | pKi (Trypanothione reductase [3]): 3.67
CCC(=O)c1ccc2c(c1)N(CCCN(C)C)c1ccccc1S2 | – | 3.45 | < 4.52 | pEC50 (Trypanosoma brucei [4]): 5.00; pEC50 (Mus musculus [7]): < 4.52
CNCCCN1c2ccccc2Sc2ccc(Cl)cc21 [NOR1-CHLORPROMAZINE] | Not Active | 3.90 | – | –
CC(=O)c1ccc2c(c1)N(CCCN(C)C)c1cc(Cl)ccc1S2 | – | 3.76 | 4.92 | pEC50 (Trypanosoma brucei [4]): 5.89; pEC50 (Mus musculus [7]): < 4.52
CN(C)CCCN1c2ccccc2Sc2ccc(C(F)(F)F)cc21 [TRIFLUPROMAZINE] | Not Active | 3.96 | – | pKi (Trypanothione reductase [3]): 4.52; pEC50 (Trypanosoma brucei [8]): 5.49
CN(C)CCCN1c2ccccc2Sc2ccc(Cl)cc21 [CHLORPROMAZINE] | Not Active | 4.45 | 5.31 | pEC50 (Mus musculus [7]): < 5.00; pKi (Trypanothione reductase [3]): 4.97; pEC50 (Trypanosoma brucei [8]): 5.43

SMILES | I50 [1] | pIC50 (Trypanothione reductase [2]) | pEC50 (Mus musculus [6]) | further results
CC(=O)N1c2ccccc2Sc2ccc(C(=O)CCl)cc21 | – | 3.36 | – | –
CCN(CC)CCN1c2ccccc2Sc2ccc(Cl)cc21 | Not Active | 4.09 | – | –
COC(=O)c1ccc2c(c1)N(CCCN(C)C)c1ccccc1S2 | Not Active | 3.46 | – | –
O=C(CNc1ccccc1)N1c2ccccc2Sc2ccc(Cl)cc21 | – | 3.59 | – | –
CCN(CC)CCCC(=O)N1c2ccccc2Sc2ccc(Cl)cc21 | – | 3.49 | – | –
CC(=O)c1ccc2c(c1)N(C(C)=O)c1cc(Cl)ccc1S2 | – | 3.40 | < 4.52 | pEC50 (Trypanosoma brucei [4]): < 4.52; pEC50 (Mus musculus [7]): < 4.52
CN(C)CCCN1c2ccccc2Sc2ccc(COc3ccc(C(C)(C)C)cc3)cc21 | Not Active | 3.79 | < 4.52 | pEC50 (Mus musculus [7]): < 4.52; pEC50 (Trypanosoma brucei [8]): < 4.52
CN(C)CCN1c2ccccc2Sc2ccc(Cl)cc21 [CHOLRPHENETHAZINE] | Not Active | 3.82 | – | –
CCCCCC(=O)c1ccc2c(c1)N(CCCN(C)C)c1ccccc1S2 | – | 3.77 | – | pEC50 (Trypanosoma brucei [4]): < 4.52
CCN(CC)CC(=O)N1c2ccccc2Sc2ccc(Cl)cc21 | – | 3.08 | – | –
CN(C)CCCN1c2ccccc2Sc2ccc(CO)cc21 | Not Active | 2.93 | – | –
CC(=O)c1ccc2c(c1)N(C(C)=O)c1ccccc1S2 | Not Active | 2.55 | – | –
CCCN1CCN(CCCN2c3ccccc3Sc3ccc(Cl)cc32)CC1 | Not Active | 4.02 | – | pKi (Trypanothione reductase [3]): 4.73
CN(C)CCCN1c2ccccc2[S+]([O-])c2ccc(Cl)cc21 (stereo not given) [CHLOROPROMAZINE SULFOXIDE] | Not Active | 4.12 | – | –
NCCCN1c2ccccc2Sc2ccccc21 | Not Active | 2.85 | 5.48 | pEC50 (Mus musculus [7]): 4.26; pEC50 (Trypanosoma brucei [8]): 5.42
CC(=O)c1ccc2c(c1)N(CCCN(C)C)c1ccccc1S2 [ACEPROMAZINE] | – | 3.30 | – | pEC50 (Trypanosoma brucei [4]): 5.19; ED50 (Mus musculus [9]): Toxic; ED50 (Mus musculus [10]): Toxic
N=C(N)CCN1c2ccccc2Sc2ccc(Cl)cc21 | – | 3.51 | – | –
CC(=O)c1ccc2c(c1)N(C(C)=O)c1cc(C(C)=O)ccc1S2 | – | 4.31 | < 4.52 | pEC50 (Trypanosoma brucei [4]): < 4.52; pEC50 (Mus musculus [7]): < 4.52
CCN(CC)CCC(=O)N1c2ccccc2Sc2ccc(Cl)cc21 [CHLORACYZINE] | – | 3.10 | – | –
N=C(N)CCN1c2ccccc2Sc2ccccc21 | – | 3.00 | – | –
O=C(CCC(=O)N1c2ccccc2Sc2ccc(Cl)cc21)NCc1ccccc1 | – | 3.73 | < 4.52 | pEC50 (Trypanosoma brucei [4]): < 4.52; pEC50 (Mus musculus [7]): < 4.52

From ChEMBL document CHEMBL1131108, “Phenothiazine inhibitors of trypanothione reductase as potential antitrypanosomal and antileishmanial drugs” (J Med Chem, 1998)
